Compounds with a hit are over-represented: about 8.8% of the library has one in this group of screens.
S1P1 ag pot: agonists and agonism potentiators of human S1P1 receptor; S1P1 CRE-bla cells, forskolin, beta-lactamase FRET, potentiator mode; S1P1 agonist co-added at EC20, 2 nM; 100% = saturating reference agonist, 0% = basal; activation, % at 9.5 µM; 56,000 compounds, 0.57% hits; AID 449;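 active = activation above a cutoff set at the mean activation of all tested compounds plus 3 SD, cut at about 54% in these data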;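 note: forskolin at 4 µM as EC80 and the EC20 agonist is SEW2871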
RORa activator: activates the human nuclear receptor RORA; P35398; 65,000 compounds, 1.5% hits; AID 560; CHO-K1 Gal4-RORA LBD luciferase reporter, luminescence; percent increase over mock-subtracted basal signal; activation, % at 10 µM;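 active = activation above the mean of all tested compounds plus 3 SD, cut at about 49% in these data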
S1P3 agonist: activates the human S1P3 receptor. Q99500. S1P3 NFAT-BLA reporter cells, agonism, FRET ratio; relative to 1 µM S1P, basal subtracted. activation, % at 4.5 µM. 60,000 compounds, 0.1% hits;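 active = activation above the screen-wide mean plus 3 SD, cut at about 4.5% in these data, passing the limit was not always enough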
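Material: Human S1P3 NFAT-BLA reporter CHO cells | Incubation: Overnight plating, 4 h compound 37 °C, 2 h substrate RT | Signal: FRET β-lactamase substrate fluorescence, excitation 405 nm, 460/535 nm emission ratio, background-subtracted | Compound: 4.5 µM final, single dose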
SF-1 act: activators of human nuclear receptor SF-1 | 65,000 compounds, 1.9% hits | CHO-K1 Gal4-SF-1 LBD luciferase reporter; % increase over DMSO SF-1-specific signal | activation, % at 10 µM | AID 522 | Q13285;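 active = activation above the mean activation of all tested compounds plus 3 SD, cut at about 50% in these data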
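material = CHO-K1 cells with Gal4–hSF-1 LBD chimera plus Gal4-driven luciferase | compound = 10 µM single point, 1% DMSO | incubation = 20 h compound exposure at 37 °C after 1 h cell settling | measured by = SteadyLite luciferase luminescence | evaluation = percent activation relative to DMSO median and mock-transfected background | control set = DMSO negative control and −SF1 background wells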
M1 antagonist: antagonists of rat M1 muscarinic receptor. P08482. CHO-M1 cells, Fluo-4 calcium, ACh EC80 antagonist mode; active compounds read low. B-score at 10 µM. 64,000 compounds, 3.4% hits. AID 628;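 active = calcium fluorescence response, raw or row-and-column corrected B-score, differing from the plate sample mean either way at a set confidence level, mostly lower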
M1 ag: agonists of M1 muscarinic receptor | CHO-M1 cells, Fluo-4 calcium fluorescence, agonist mode; active compounds read high | B-score at 10 µM | 64,000 compounds, 3% hits;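 active = fluorescence rise, raw or as B-score row- and column-corrected plate score, outside the 99.7% band of its plate's samples, either direction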
M1 agonist conf: rat M1 muscarinic agonism, confirmation | fluorescence change (max-min) at 10 µM | 1,700 compounds, 19% hits | AID 1488 | CHO-M1 cells, Fluo-4 calcium fluorescence, agonist mode; actives lie on both sides | shares compounds with M1 ag;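 active = fluorescence change differs from the solvent-only DMSO control mean at a set confidence level in both duplicate runs; inconclusive = differs from solvent-only control mean in just one of two runs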;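 note: an EC20 dose of acetylcholine follows compound addition during the same imaging run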
M4 agonist ctr: activates rat M4 receptor in counter-screen for M1 agonists | shares compounds with M1 ag | CHO M4/Gqi5 cells, Fluo-4 calcium fluorescence, agonist mode; actives lie on both sides | fluorescence change (max-min) at 10 µM | 1,700 compounds, 9% hits;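 active = fluorescence change differing from the plate's solvent-only control wells at 99.7% confidence in both duplicates, whether higher or lower; inconclusive = differs from solvent controls in only one of two duplicates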
Target sequence (P08485 whole entry, looked up): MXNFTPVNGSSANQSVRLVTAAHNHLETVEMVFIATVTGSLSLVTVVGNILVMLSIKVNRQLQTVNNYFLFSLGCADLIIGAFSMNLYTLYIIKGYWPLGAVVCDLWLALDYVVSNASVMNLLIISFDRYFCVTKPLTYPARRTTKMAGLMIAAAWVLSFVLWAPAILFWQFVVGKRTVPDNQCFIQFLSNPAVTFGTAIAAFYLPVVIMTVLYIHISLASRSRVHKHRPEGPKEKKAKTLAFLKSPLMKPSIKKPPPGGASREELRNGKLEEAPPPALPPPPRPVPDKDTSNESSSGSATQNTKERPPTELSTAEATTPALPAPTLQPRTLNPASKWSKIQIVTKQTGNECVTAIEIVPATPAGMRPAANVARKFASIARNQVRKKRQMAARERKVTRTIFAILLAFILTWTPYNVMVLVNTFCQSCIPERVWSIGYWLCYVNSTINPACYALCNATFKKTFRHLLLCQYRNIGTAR
Of the large screens only hits and unclear results are named; the others gave an inactive call (follow-up assays come after a bar, where shown).

Cc1ccc(-c2nn[nH]n2)o1	M1 ag 4.3 | M1 agonist conf inactive | M4 agonist ctr inconclusive
CCOn1c(=O)c(-c2cc3ccccc3o2)[n+]([O-])c2ccccc21	RORa activator 60, SF-1 act 97, M1 ag 23 | M1 agonist conf inactive | M4 agonist ctr inactive
COc1ccc(OC)c(CC(NC(C)=O)C(=O)NC2CCN(c3nc(C)cc(C)c3C#N)CC2)c1 (stereo not given)	none
O=C(Cn1ccc2ccccc2c1=O)NCCC(=O)N1CCN(C2CCCCC2)CC1	M1 ag 17 | M1 agonist conf inactive | M4 agonist ctr inactive
COC(=O)c1cn(CC(=O)N2CCCCCC2)c2ccccc12	none
Cc1ccc(C)c(-n2c(CNc3ccc(F)cc3)nnc2SCC(N)=O)c1	none
Cn1nnnc1SCCNCc1ccncc1	none
COCc1c(C(=O)OCC(=O)N2c3ccccc3NC(=O)C2(C)C)oc2ccccc12	none
Cc1sc2nc(C3CC3)nc(NCCNS(C)(=O)=O)c2c1C	none
N#CC1=C(N)Oc2n[nH]c(-c3cccs3)c2C1c1ccco1 (stereo not given)	M1 ag 37 | M1 agonist conf 138 | M4 agonist ctr 115
CCOC(=O)c1c(C)[nH]c(C)c1C(=O)CSc1nnc(-c2ccco2)n1Cc1ccccc1	none
CCOC(=O)c1ccc(CNC(=O)c2cc(C(C)(C)C)oc2C)o1	none
Cc1ccc2nc3c(cc2c1)CN(Cc1ccco1)C(=NCC1CCCO1)S3 (stereo not given)	none
CC(=O)c1n[nH]nc1NC(=O)c1ccccc1	M1 ag 2.8 (no result: S1P1 ag pot, S1P3 agonist) | M1 agonist conf inconclusive | M4 agonist ctr inactive
Clc1ccc2c(c1)CNc1c(ncnc1N1CCOCC1)O2	M1 antagonist -2, M1 ag 2.7 | M1 agonist conf inconclusive | M4 agonist ctr inactive
COc1cc2c(cc1NC(=O)CN(C)Cc1nc3ccccc3c(=O)[nH]1)oc1ccccc12	none
COc1ccc2c(C=Nc3c(C)n(C)n(-c4ccccc4)c3=O)c(O)n(Cc3ccco3)c(=O)c2c1	M1 antagonist -2.2, M1 ag 9.5 | M1 agonist conf inactive | M4 agonist ctr inactive
c1ccc(-c2nc(-n3ccnc3)nc(-n3ccnc3)n2)cc1	M1 ag 7.9 | M1 agonist conf inactive | M4 agonist ctr inactive
COc1cc(OC)cc(C(C(=O)NCc2ccccc2)N(Cc2ccco2)C(=O)c2ccno2)c1 (stereo not given)	M1 ag 7.1 | M1 agonist conf inactive | M4 agonist ctr inconclusive
Cn1c(CCNC(=O)c2ccco2)nc2cc(NS(=O)(=O)c3ccccc3)ccc21	M1 ag 32 | M1 agonist conf inconclusive | M4 agonist ctr inactive
COc1cc(N)ccc1Cc1ccc(N)cc1OC	M1 ag 3.7 (no result: S1P1 ag pot) | M1 agonist conf inactive | M4 agonist ctr inactive
Cc1cc(CNC(=O)Cc2c(F)cccc2Cl)nn1C	none
Cc1ccc2[nH]c(=O)c(CN(Cc3cccnc3)Cc3nnnn3CCN3CCOCC3)cc2c1	none (no result: M1 antagonist, M1 ag)
N#CCCN1CCN(Cn2c3ccccc3c3ccccc32)CC1	none
Cc1ccc(C)c(S(=O)(=O)NC(CC(C)C)C(=O)O)c1 (stereo not given)	none (no result: S1P1 ag pot, S1P3 agonist)
CCn1c(SCC(=O)c2cc(C)n(CC3CCCO3)c2C)nc2ccccc21 (stereo not given)	M1 ag 5.3 | M1 agonist conf inconclusive | M4 agonist ctr inactive
CC(C)n1nc(C(=O)OCC(=O)N(C)C2CCS(=O)(=O)C2)c2ccccc2c1=O (stereo not given)	M1 ag 10 | M1 agonist conf inactive | M4 agonist ctr inactive
CC(C)Nc1nc(-c2ccccc2)nc(-n2ccnc2)n1	none
CC(=O)N1C(=O)C(=C2C=C(C)OC(C)=C2)c2ccccc21	M1 ag 28 | M1 agonist conf inconclusive | M4 agonist ctr inactive

Assay outcomes deposited in PubChem by several laboratories.
